Source: PubChem
In the library only some 1.8% were active in any assay of this set; here they are far more common.
CASP6 VEID inh: inhibitors of human caspase-6. inhibition, % at 12.5 µM. AID 686996. purified caspase-6, Z-VEID-R110 cleavage fluorescence. actives 0.53% (n = 350,000);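 active means mean inhibition across replicates at least about 35%, with every replicate also reaching that limit, limit read from the data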
LEDGF integ inh: blocks HIV-1 LEDGF/p75-dependent DNA integration. inhibition, % at 3.7 µM. TR-FRET IN-LEDGF/p75 DNA integration, Eu/Cy5. AID 743269. actives 0.64% (n = 370,000);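 active means inhibition above the screen-wide mean plus 3 SD, cut at about 13% in these data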;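 further: signal is the Cy5 over europium emission ratio at 671 and 618 nm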
TDP2 inh: blocks human TDP2 phosphodiesterase activity; recombinant TDP2, T5PNP hydrolysis, p-nitrophenol absorbance 415 nm; inhibition, % at 12.8 µM; O95551; actives 0.34% (n = 370,000); AID 720702;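 active means inhibition above the mean of all tested compounds plus 3 SD, set per campaign, cut at about 25% in these data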
Target sequence (O95551 whole entry, looked up): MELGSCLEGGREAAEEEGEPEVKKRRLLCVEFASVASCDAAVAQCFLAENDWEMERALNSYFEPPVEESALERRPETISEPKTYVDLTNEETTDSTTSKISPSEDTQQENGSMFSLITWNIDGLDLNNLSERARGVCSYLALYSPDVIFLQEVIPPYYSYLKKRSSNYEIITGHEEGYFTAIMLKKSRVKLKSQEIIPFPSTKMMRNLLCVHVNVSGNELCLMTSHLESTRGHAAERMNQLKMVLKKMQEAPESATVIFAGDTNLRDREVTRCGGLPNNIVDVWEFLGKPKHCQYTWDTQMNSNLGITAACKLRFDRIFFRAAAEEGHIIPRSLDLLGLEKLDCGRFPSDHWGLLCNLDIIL
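Assay system: Recombinant human TDP2 | Quantity: 120 nM TDP2 per well | Incubation: 2 h at 37 °C | Signal: Epi absorbance | Evaluation: Percent inhibition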
MBD2 inh: blocks human MBD2 binding to methylated DNA. TR-FRET, MBD2 binding to methylated oligonucleotide. inhibition, % at 4.4 µM. actives 0.31% (n = 370,000). AID 686964; in the data active means inhibition above about 13%
Target sequence (Q9UBB5 whole entry, looked up): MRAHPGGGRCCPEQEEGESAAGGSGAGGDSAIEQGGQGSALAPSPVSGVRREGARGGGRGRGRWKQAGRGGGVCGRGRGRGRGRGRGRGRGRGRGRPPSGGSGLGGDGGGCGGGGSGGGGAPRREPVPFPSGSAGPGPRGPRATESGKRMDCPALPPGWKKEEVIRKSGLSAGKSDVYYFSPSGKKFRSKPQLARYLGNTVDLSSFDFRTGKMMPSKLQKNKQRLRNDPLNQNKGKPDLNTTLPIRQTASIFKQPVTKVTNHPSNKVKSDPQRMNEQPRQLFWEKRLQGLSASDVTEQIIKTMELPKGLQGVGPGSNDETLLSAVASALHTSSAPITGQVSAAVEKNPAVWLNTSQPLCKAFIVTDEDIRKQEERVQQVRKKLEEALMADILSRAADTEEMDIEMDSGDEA
UHRF1 binding: human UHRF1 methylated DNA binding inhibitors; Q96T88; UHRF1 binding to methylated oligo, TR-FRET; inhibition, % at 4.4 µM; actives 0.75% (n = 370,000); AID 687016; in the data active means inhibition above about 21%;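 further: UHRF1 SRA domain binding a hemimethylated CpG hairpin DNA probe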
NSD2 HMT inh: NSD2 (human) methyltransferase inhibition. O96028. NSD2 peptide methylation, AlphaScreen, 120 min. inhibition, % at 12.5 µM. actives 0.54% (n = 310,000). AID 743445; in the data active means inhibition above about 50%
Large screens that a line does not name were inactive.

COc1ccc(OC)c(CCNC(=O)C2CCN(c3ncnc4c3nc3n4CCCCC3)CC2)c1	UHRF1 binding 26 (no result: NSD2 HMT inh)
O=C(COC(=O)c1ccc([N+](=O)[O-])o1)NC1CCCCC1	CASP6 VEID inh 36
CC1CCN(S(=O)(=O)c2ccc3c(c2)C(Cl)(Cl)C(=O)N3)CC1	CASP6 VEID inh 69
COc1cccc(C(=O)NCc2nnc(SCC(=O)Nc3nccs3)n2-c2ccccc2)c1	UHRF1 binding 95 (no result: NSD2 HMT inh)
O=C(CCN1C(=O)c2cccc3cccc(c23)C1=O)NCc1cccnc1	UHRF1 binding 25
C[C@@H]1CCCCO[C@@H](CN(C)C(=O)CCCN(C)C)[C@@H](C)CN([C@H](C)CO)C(=O)c2cc(NC(=O)NC3CCCCC3)ccc2O1	none (no result: LEDGF integ inh, TDP2 inh, MBD2 inh, UHRF1 binding, NSD2 HMT inh)
Cc1ccc(S(=O)(=O)N2C[C@H](O)COC[C@H]3O[C@H](CC(=O)NCCN4CCCCC4)CC[C@@H]32)cc1	none (no result: LEDGF integ inh, TDP2 inh, MBD2 inh, UHRF1 binding, NSD2 HMT inh)
Cc1ccc(S(=O)(=O)N2CCC(C(=O)N[C@H](C(=O)N3CCN(C)CC3)C(C)C)CC2)cc1	UHRF1 binding 22 (no result: CASP6 VEID inh)
CCC(=O)NC(NC(=S)Nc1ccccc1Br)C(Cl)(Cl)Cl (stereo not drawn)	CASP6 VEID inh 59 (no result: NSD2 HMT inh)
O=C(N[C@H]1CC[C@H](CCNS(=O)(=O)c2cccc(Cl)c2)O[C@H]1CO)c1ccncc1	none (no result: LEDGF integ inh, TDP2 inh, MBD2 inh, UHRF1 binding, NSD2 HMT inh)
C/C=C/c1ccc2c(c1)O[C@@H](CN(C)C(=O)CN(C)C)[C@@H](C)CN([C@@H](C)CO)S2(=O)=O	none (no result: LEDGF integ inh, TDP2 inh, MBD2 inh, UHRF1 binding, NSD2 HMT inh)
O=C(O)C1=C(C2CCCCC2)C(=O)c2ccccc21	none
Cc1ccc2cccc(OC(=O)/C=C\c3ccccc3)c2n1	UHRF1 binding 27
CCC(=O)N(C1=C(NC(C)C)C(=O)c2ccccc2C1=O)C(C)C	CASP6 VEID inh 44, NSD2 HMT inh 70
O=C(O)c1cc(S(=O)(=O)Nc2ccc3oc(=O)sc3c2)ccc1O	LEDGF integ inh 16 (no result: CASP6 VEID inh, NSD2 HMT inh)
O=C(CSc1nc2ccccc2c(=O)n1-c1ccccc1)N1CCc2ccccc2C1	UHRF1 binding 28 (no result: CASP6 VEID inh)
Cc1noc(C)c1NC(=O)Nc1ccc2c(c1)C(=O)N([C@H](C)CO)C[C@@H](C)[C@H](CN(C)CC1CC1)OCCCC[C@@H](C)O2	none (no result: LEDGF integ inh, TDP2 inh, MBD2 inh, UHRF1 binding, NSD2 HMT inh)
CCOc1ccc(Nc2nc(N3CCOCC3)nc(N3CCOCC3)n2)cc1	CASP6 VEID inh 41
O=C(O)c1ccc(N/N=C/c2cccc(C(F)(F)F)c2)cc1	none (no result: NSD2 HMT inh)
CCCOC(=O)c1c(NC(=O)C2CCCO2)sc(C(=O)OC)c1C (stereo not drawn)	UHRF1 binding 25
COc1cc(/C=C2\C(=N)N3N=C(S(C)(=O)=O)SC3=NC2=O)ccc1OS(=O)(=O)c1ccc(C)cc1	CASP6 VEID inh 49.6
O=C(c1cnccn1)N1CC(=O)N2[C@H](CO)[C@@H](c3ccc(C4=CCCCC4)cc3)[C@@H]2C1	none (no result: LEDGF integ inh, TDP2 inh, MBD2 inh, UHRF1 binding, NSD2 HMT inh)
COc1cccc(CC(=O)OCC(=O)NC2(C#N)CCCCC2)c1	UHRF1 binding 45.8
O=C1NC2=C(C(=O)CCC2)C(c2cccc([N+](=O)[O-])c2)N1 (stereo not drawn)	CASP6 VEID inh 38
C[C@H]1CN([C@@H](C)CO)C(=O)c2cccc(NC(=O)Nc3ccc4c(c3)OCO4)c2O[C@@H]1CN(C)Cc1ccccc1	none (no result: LEDGF integ inh, TDP2 inh, MBD2 inh, UHRF1 binding, NSD2 HMT inh)
CC(C)NC(=O)C1(C)Cc2c(-c3cccc(C(F)(F)F)c3)ccnc2O1 (stereo not drawn)	UHRF1 binding 38
COc1ccc(NC(=O)CN2CCN(c3ccccc3Cl)CC2)cc1	none (no result: CASP6 VEID inh)
O=C(c1cnccn1)N1CC(=O)N2[C@H](CO)[C@H](c3ccc(C#CCC4CCCC4)cc3)[C@@H]2C1	none (no result: LEDGF integ inh, TDP2 inh, MBD2 inh, UHRF1 binding, NSD2 HMT inh)
Clc1ccc2nc(-c3cccc(Br)c3)c(Cc3ccccc3)n2c1	UHRF1 binding 21.1 (no result: NSD2 HMT inh)
Cc1cc(C)nc(NS(=O)(=O)c2ccc(NC(=O)c3ccc(S(=O)(=O)N4CC(C)OC(C)C4)cc3)cc2)n1 (stereo not drawn)	none (no result: CASP6 VEID inh)
NC(c1ccccc1)c1csc(Nc2ccccn2)n1 (stereo not drawn)	none
Cc1cc(C)c2nc(NNC(=O)c3ccc(S(=O)(=O)N4CC(C)CC(C)C4)cc3)sc2c1 (stereo not drawn)	LEDGF integ inh 15 (no result: NSD2 HMT inh)
O=C1N=C(N2CCCC2C(=O)O)S/C1=C\c1ccco1 (stereo not drawn)	LEDGF integ inh 27
O=C(Nc1ccc(N2CCOCC2)cc1N1CCOCC1)c1ccc([N+](=O)[O-])cc1	none (no result: CASP6 VEID inh)
O=C1Nc2ccc(Br)cc2C1=Nc1cccnc1	NSD2 HMT inh 66.5
Brc1ccc2cccnc2c1	none (no result: CASP6 VEID inh)
CO[C@H]1O[C@H](CO)[C@@H](OC(=O)Nc2cccc(F)c2)[C@H](OC(=O)Nc2ccccc2)[C@H]1OC(=O)Nc1ccccc1	none (no result: LEDGF integ inh, TDP2 inh, MBD2 inh, UHRF1 binding, NSD2 HMT inh)
COc1cc(CNc2ncnc3c2ncn3[C@H]2CN(Cc3cccc(C(F)(F)F)c3)C[C@@H](CO)O2)cc(OC)c1OC	none
O=c1[nH]c2ccccc2cc1CN(Cc1ccco1)S(=O)(=O)c1ccc(F)cc1	UHRF1 binding 23
CCCC(=O)Nc1ccc2c(c1)OC[C@H](C)N(Cc1ccc(-c3ccccn3)cc1)C[C@H](C)[C@@H](OC)CN(C)C2=O	none (no result: LEDGF integ inh, TDP2 inh, MBD2 inh, UHRF1 binding, NSD2 HMT inh)
Cc1ccc(-n2nc3c(c2NC(=O)C(C)(C)C)CSC3)c(C)c1	none (no result: CASP6 VEID inh)
CS(=O)(=O)N(CC(=O)Nc1ccc(S(=O)(=O)N2CCCC2)cc1)c1cccc(F)c1	UHRF1 binding 28
COc1ccc(N2CC(C(=O)Nc3ncccc3C)CC2=O)cc1 (stereo not drawn)	UHRF1 binding 27 (no result: CASP6 VEID inh)
COc1cccc(C2C(C(=O)Nc3ccccc3)=C(C)N=c3s/c(=C/c4ccc(OCC(=O)O)cc4)c(=O)n32)c1 (stereo not drawn)	none (no result: CASP6 VEID inh)
O=C(N/N=C\C=C\c1ccc2c(c1)OCO2)c1cccnc1	UHRF1 binding 32.7
CC1=NN(c2ccccc2)C(=O)/C1=C\c1sccc1C	none
COc1cc(/C=C2\C(=N)N3N=C(S(C)(=O)=O)SC3=NC2=O)cc(OC)c1OCCOc1ccccc1C	CASP6 VEID inh 41.6
COc1cc(C(=O)N2CCC(N3CCCCCC3)CC2)cc(OC)c1OC	none (no result: CASP6 VEID inh)
COc1ccc(C2/C(=C(/O)c3ccc(C)cc3)C(=O)C(=O)N2CC2CCCO2)cc1OC (stereo not drawn)	UHRF1 binding 21.8
Cc1ccc(S(=O)(=O)Nc2ccccc2-c2ccccc2)cc1	none (no result: CASP6 VEID inh)
Cc1ccc(S(=O)(=O)NCC(=O)OCC(=O)Nc2cccc(S(=O)(=O)N3CCOCC3)c2)cc1	LEDGF integ inh 27
COCC(=O)N1CCC2(CC1)CN(C(=O)Nc1ccccc1F)[C@H](CO)c1[nH]c3cc(OC)ccc3c12	none (no result: LEDGF integ inh, TDP2 inh, MBD2 inh, UHRF1 binding, NSD2 HMT inh)
O=C(Nc1ccnn1C1CCN(C(=O)c2ccccc2C(F)(F)F)CC1)C1CC1	LEDGF integ inh 14
C[C@H]1CN([C@@H](C)CO)C(=O)Cc2cc(NC(=O)Nc3ccccc3)ccc2O[C@H]1CN(C)C(=O)Nc1ccc2c(c1)OCO2	none (no result: LEDGF integ inh, TDP2 inh, MBD2 inh, UHRF1 binding, NSD2 HMT inh)
O=C1NN(c2ccccc2)C(=O)/C1=C/c1coc2ccccc2c1=O	none (no result: CASP6 VEID inh)
